Source: PubChem BioAssay
Sampled rows, rich in hits. Any-hit rate of the full collection: about 2.4%.
APOBEC3G inh – blocks human APOBEC3G single-stranded DNA deamination; AID 493012; Q9HC16; recombinant A3G, ssDNA deamination FAM/TAMRA fluorescence; hit rate 0.28% among 330,000; inhibition, % at 20 µM;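 active = inhibition of at least 40% at 20 µM, with no more than 30% in the related APOBEC3A deaminase screen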;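 also: plate controls were DMSO wells with A3G for no effect and wells lacking A3G enzyme for full effect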
Target sequence (Q9HC16 whole entry, looked up): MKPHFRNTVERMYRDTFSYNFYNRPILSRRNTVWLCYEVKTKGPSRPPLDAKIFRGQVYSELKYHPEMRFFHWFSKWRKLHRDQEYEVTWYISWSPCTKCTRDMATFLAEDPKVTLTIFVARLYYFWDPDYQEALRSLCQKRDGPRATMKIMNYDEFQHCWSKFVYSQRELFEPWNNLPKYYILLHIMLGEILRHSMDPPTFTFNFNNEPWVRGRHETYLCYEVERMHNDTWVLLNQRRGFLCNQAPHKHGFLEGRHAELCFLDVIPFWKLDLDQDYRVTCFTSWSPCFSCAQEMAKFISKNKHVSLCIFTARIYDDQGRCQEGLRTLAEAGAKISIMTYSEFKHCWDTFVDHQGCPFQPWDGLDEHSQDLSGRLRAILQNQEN
PfGluPho inh – PfG6PD (Plasmodium falciparum) enzyme inhibition. AID 504690. inhibition, % at 20 µM. hit rate 0.78% among 350,000. PfGluPho enzyme, NADPH resazurin-diaphorase fluorescence;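 active = inhibition reaching at least a set limit at 20 µM in the primary screen, cut at about 59% in these data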;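 also: 0% = DMSO wells with substrate and 100% = DMSO wells lacking glucose-6-phosphate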
PfM18AAP inh – blocks P. falciparum M18 aspartyl aminopeptidase; recombinant PfM18AAP, H-Glu-NHMec fluorogenic cleavage; inhibition, % at 7.35 µM; hit rate 1.2% among 290,000;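 active = inhibition above the campaign mean inhibition over all tested compounds plus 3 SD, cut at about 28% in these data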;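 also: 0% = plate median of test compound wells and 100% = 2 mM ZnCl2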
A3A deaminase – human APOBEC3A DNA deaminase inhibition; P31941; recombinant A3A, FAM/TAMRA ssDNA deamination fluorescence; inhibition, % at 20 µM; hit rate 0.41% among 330,000; AID 493011;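 active = at least 40% inhibition at 20 µM here, with at most 30% in a related deaminase screen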;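 also: plate controls were A3A with DMSO for no effect and wells lacking A3A enzyme for full effect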
HKDC1 inh – blocks human hexokinase HKDC1 activity; hit rate 0.16% among 340,000; recombinant HKDC1, G6PDH/diaphorase resazurin coupled fluorescence; inhibition, % at 20 µM; Q2TB90;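 active = inhibition above about 35% when tested at 20 µM, limit read from the data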;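 also: plate controls were DMSO wells with enzyme for no effect and DMSO wells lacking enzyme for full effect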
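Test system: HK5 enzyme. Quantity: 5 µg/mL HK5 final. Reagent: glucose and ATP substrates. Schedule: 90 min reaction incubation at room temperature, dark. Technique: resazurin-to-resorufin fluorescence via G6PDH and diaphorase coupling, 525/613 nm. Control set: DMSO wells with and without enzyme mix.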
UBC9 SUMO inh – inhibitors of human SUMOylation (UBC9); AID 2006; hit rate 0.36% among 290,000; P63279; HTRF SUMOylation assay, SAE1/SAE2 + UBC9, in vitro; inhibition, % at 35 µM; in the data active = inhibition above about 50%, passing the limit was not always enough; inconclusive = no clear call, values can overlap the other calls
Target sequence (P63279 whole entry, looked up): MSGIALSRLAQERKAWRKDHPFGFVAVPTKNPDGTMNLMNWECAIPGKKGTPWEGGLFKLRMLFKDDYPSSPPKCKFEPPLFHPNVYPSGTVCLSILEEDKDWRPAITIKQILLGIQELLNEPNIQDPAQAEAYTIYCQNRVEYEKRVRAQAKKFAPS
PfG6PD confirm – confirmation of Plasmodium falciparum G6PD inhibitors; recombinant PfGluPho, NADPH-diaphorase-resazurin fluorescence; shares compounds with PfGluPho inh; AID 504753; hit rate 34% among 2,400; inhibition, % at 20 µM;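 active = inhibition of at least 50% at 20 µM in any single replicate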;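 also: 0% = DMSO with substrate and 100% = DMSO lacking glucose-6-phosphate substrate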
Diaphorase 10uM – inhibits diaphorase or oxidizes, flagging false PfG6PD hits; shares compounds with PfGluPho inh; inhibition, % at 20 µM; hit rate 39% among 820; diaphorase-coupled resazurin reduction, fluorescence, NADPH 10 uM; AID 504862;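 active = average inhibition reaching 50% or more with the compound at 20 µM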;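 also: resorufin red fluorescence formed as diaphorase reduces resazurin using NADPH; 0% = DMSO with enzyme and 100% = DMSO without enzyme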
Diaphorase 30uM – counter-screen for P. falciparum G6PD inhibitors: diaphorase inhibitors, oxidizers; AID 504863; shares compounds with PfGluPho inh; hit rate 29% among 820; Diaphorase/resazurin coupled assay, resorufin fluorescence, 30 uM NADPH; inhibition, % at 20 µM;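 active = inhibition averaging 50% or more, tested at 20 µM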;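 also: 0% = DMSO with enzyme and 100% = DMSO wells lacking diaphorase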
The depositor's hits bear a star; ? = inconclusive; . = no result shown.

SMILES	APOBEC3G inh	PfGluPho inh	PfM18AAP inh	A3A deaminase	HKDC1 inh	UBC9 SUMO inh	PfG6PD confirm	others
CCN1CCc2c(sc(NC(=O)Cc3ccccc3)c2C(N)=O)C1	-19	11	-2	-4	-5	-7	.
COc1cc(/C=C2\SC(=S)N(CC(=O)Nc3ccc(O)cc3)C2=O)cc(OC)c1OC	.	8	21	.	-6	28	.
Cc1nc2ccc(Cl)cc2nc(C)/c1=N\O	-1	60*	0	-7	2	9	11
O=C(Nn1c(O)c(C=C2N=c3ccccc3=N2)sc1=S)c1ccc(Cl)cc1	0	19	25	0	9	-20	.
CC1CCN(C(=O)CCN2C(=O)C3C4C=CC(C4)C3C2=O)CC1 (stereo unspecified)	-4	-6	1	-3	-1	4	.
Cc1cc(=O)[nH]c(NC(=O)Cc2ccccc2)n1	.	7	.	.	-3	.	.
CCN(CC)c1ccc(C=Nc2ccccc2C)c(O)c1	-5	59*	10	-1	2	17	28
CC(C)(C)NC(=O)CSc1nncn1NCc1c(Cl)cccc1Cl	-3	1	1	-18	-8	26	.
O=C(Nc1ccc(N2CCOCC2)cc1)c1ccc2ncsc2c1	-8	66*	.	-1	-4	.	22
NC(=S)NN=Cc1c[nH]c2nccnc12	.	76*	.	.	.	.	17
O=C(Cn1c(-c2ccccn2)nc2ccccc21)N/N=C/c1cccnc1	-8	-16	-2	-1	2	-2	.
O=C(C1CC1)N1CCN(c2ccc([N+](=O)[O-])cc2-n2cccc2)CC1	0	4	10	-1	4	14	.
CCn1cc(/C=N\NC(=O)c2c[nH]c3ccccc23)c(C)n1	-5	0	-47	2	-13	-4	.
O=C(Nc1ccc(Oc2cccnc2)cc1)c1cccc([N+](=O)[O-])c1	-7	61*	-1	-4	4	-5	29
Nc1nc2ccc(C(=O)Nc3ccc(N4CCOCC4)cc3)cc2s1	-2	17	.	-2	1	.	.
O=C(NC1CC2CCC(C1)N2Cc1ccccc1)c1cccc(F)c1 (stereo unspecified)	-4	3	1	1	-8	7	.
Cc1c2cc[n+](CCN3CCCCC3)cc2c(C)c2c1[nH]c1ccc(O)cc12	.	87*	.	.	20	.	12
Cc1cc(=O)c2c(o1)C(=O)c1occc1C2=O	.	86*	.	.	23	.	53*	Diaphorase 10uM=65*;Diaphorase 30uM=62*
ClC(Cl)(c1nnnn1-c1ccccc1)c1nnnn1-c1ccccc1	.	88*	12	.	8	30	78*	Diaphorase 10uM=-8;Diaphorase 30uM=-6
O=C(Nc1nccc(-c2cccs2)n1)c1ccccc1Cl	-4	142*	-1	0	6	-4	110*	Diaphorase 10uM=102*;Diaphorase 30uM=81*
Cc1ccc(S(=O)(=O)Nc2ccccc2N2CCCCC2)cc1	-8	95*	.	-5	2	.	35
O=C(CNC(c1ccccc1)c1ccccc1)Nc1ccccc1F	-7	-21	2	-3	-1	-22	.
Cc1ccc(/C=N/NC(=O)c2cccc(S(=O)(=O)Nc3ccccc3Cl)c2)s1	-3	94*	-8	-2	-9	5	80*	Diaphorase 10uM=76*;Diaphorase 30uM=61*
Nc1ccc2oc(-c3ccc4nc[nH]c4c3)nc2c1	-4	10	-6	-6	10	?	.
Cc1onc(-c2ccccc2)c1C(=O)N/N=C/c1ccccc1OC(C)C	4	117*	2	-4	6	-25	85*	Diaphorase 10uM=76*;Diaphorase 30uM=50*
SMILES	APOBEC3G inh	PfGluPho inh	PfM18AAP inh	A3A deaminase	HKDC1 inh	UBC9 SUMO inh	PfG6PD confirm	others
CC(C)CCC(CC(C)O)C(=O)NNC(=S)Nc1ccccc1 (stereo unspecified)	-6	-12	1	-3	0	4	.
COCCCNC(=O)C[C@H]1C[C@H](C(=O)N2CCOCC2)[C@@]2(CCC3CCCC3)c3[nH]c4cc(-c5ccco5)ccc4c3CCN2C1=O	-2	26	.	2	-2	.	.
COc1ccc(/C=N/NC(=O)c2c(-c3ccccc3)noc2C)cc1	12	-1	-2	0	-7	-23	.
O=C1CN(S(=O)(=O)c2cc(Br)ccc2Br)CCN1	-1	-6	.	0	-4	.	.
COc1ccccc1N1CCN(/N=C/c2cc(OC)c(O)c(OC)c2)CC1	-4	76*	21	-6	-1	1	7
Cc1[nH]n(-c2ccccc2)c(=O)c1C=Nc1ccc(S(=O)(=O)N=C(N)N)cc1	-5	-4	1	0	10	12	.
Fc1ccc(-c2nc3ccc(Cl)cn3c2Cc2ccccc2)cc1	.	81*	.	.	.	.	-5
O=C(NNc1cccc(Cl)n1)c1ccc(Cl)cc1Cl	-2	14	23	6	-3	13	.
Cc1ccc(/C=N/NC(=O)CCCOc2ccc(Cl)cc2Cl)cc1[N+](=O)[O-]	0	38	-5	-2	-6	-8	.
COC(=O)c1ccc(OCC(O)CN2C(=O)c3ccccc3S2(=O)=O)cc1 (stereo unspecified)	-4	-5	0	1	1	15	.
Cc1ccc(/C=N/NC(=O)CSc2nc3ccccc3n2C)s1	-6	117*	3	-5	-1	8	87*	Diaphorase 10uM=93*;Diaphorase 30uM=79*
CC(C)C1=CC(=Nc2ccc(S(N)(=O)=O)cc2)C=C(C(C)C)C1=O	-4	76*	10	1	17	-5	36
CC(C)N1CCN(CC2COc3ccccc3O2)CC1 (stereo unspecified)	-3	-12	-19	1	-1	10	.
O=C1C(=NO)CCc2ccccc21	.	62*	.	.	26	.	29
CCC1C/C(=C\c2cc(OC)c(OC)cc2OC)C(=O)/C(=C/c2cc(OC)c(OC)cc2OC)C1 (stereo unspecified)	.	23	14	.	10	-15	.
Cc1cc(-n2c(C)cc(C(=O)COc3ccc(F)c(F)c3)c2C)no1	-6	61*	.	-2	7	.	9
CN(Cc1ccco1)S(=O)(=O)c1nnc(NC(=O)c2ccc(F)cc2)s1	13	98*	-24	6	-5	-1	83*	Diaphorase 10uM=72*;Diaphorase 30uM=55*
CCN1CCN(c2ccc(S(=O)(=O)N3CCOCC3)cc2NC(=O)c2ccc(C)c(C)c2)CC1	-6	12	.	24	0	.	.
CC(OC(=O)CSc1ccc([N+](=O)[O-])cc1)C(=O)NCc1ccccc1 (stereo unspecified)	24	66*	.	4	5	.	-24
